Assay results taken from ChEMBL document CHEMBL1135879 (J Med Chem, 2002).

Columns and labels:
[1] = target: T1, Amine oxidase [flavin-containing] B (Bos taurus, UniProt P56560); assay: Inhibition of bovine brain mitochondrial Monoamine oxidase B (MAO-B) compared to toloxatone
T1 sequence (P56560 whole entry): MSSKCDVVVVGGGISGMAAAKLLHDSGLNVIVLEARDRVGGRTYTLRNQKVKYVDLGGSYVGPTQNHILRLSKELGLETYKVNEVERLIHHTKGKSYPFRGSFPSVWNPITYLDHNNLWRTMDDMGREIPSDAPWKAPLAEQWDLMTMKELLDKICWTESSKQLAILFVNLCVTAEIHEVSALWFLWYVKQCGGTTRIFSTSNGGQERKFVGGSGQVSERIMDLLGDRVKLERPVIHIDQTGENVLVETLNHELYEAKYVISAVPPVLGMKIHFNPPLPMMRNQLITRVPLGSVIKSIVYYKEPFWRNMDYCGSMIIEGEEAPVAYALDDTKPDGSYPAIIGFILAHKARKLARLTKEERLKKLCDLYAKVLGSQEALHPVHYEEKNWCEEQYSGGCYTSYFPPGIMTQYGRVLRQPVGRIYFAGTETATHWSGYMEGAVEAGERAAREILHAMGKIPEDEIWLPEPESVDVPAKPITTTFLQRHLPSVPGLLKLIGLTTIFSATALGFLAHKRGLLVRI
Summary of the method: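 Bovine brain mitochondrial fractions were isolated by the Basford method. To leave MAO-B activity, fractions were preincubated 30 min at 38 °C with 1 μM clorgyline. Inhibitors in DMSO were preincubated 30 min before kynuramine was added, then incubated 30 min more. Fluorimetric read-out was used and Ki values determined.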

[2] = target: T2, Amine oxidase [flavin-containing] A (Bos taurus, UniProt P21398); assay: Inhibition of bovine brain mitochondrial Monoamine oxidase A (MAO-A) compared to toloxatone
T2 sequence (P21398 whole entry): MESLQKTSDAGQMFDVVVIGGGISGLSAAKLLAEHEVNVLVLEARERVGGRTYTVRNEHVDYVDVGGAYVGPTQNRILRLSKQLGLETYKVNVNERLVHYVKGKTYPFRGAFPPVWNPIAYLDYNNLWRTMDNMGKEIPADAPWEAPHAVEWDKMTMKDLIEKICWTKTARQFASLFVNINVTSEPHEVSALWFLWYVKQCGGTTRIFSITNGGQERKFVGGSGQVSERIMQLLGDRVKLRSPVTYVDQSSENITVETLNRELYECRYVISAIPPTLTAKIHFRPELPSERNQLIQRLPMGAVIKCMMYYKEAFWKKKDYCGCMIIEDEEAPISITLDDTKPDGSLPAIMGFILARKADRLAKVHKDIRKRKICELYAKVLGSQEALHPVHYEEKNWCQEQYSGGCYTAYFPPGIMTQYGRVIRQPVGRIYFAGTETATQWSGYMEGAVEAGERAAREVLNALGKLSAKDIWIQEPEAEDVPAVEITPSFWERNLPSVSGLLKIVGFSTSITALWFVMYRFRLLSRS
Summary of the method: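 Bovine brain mitochondria were isolated by the Basford method. To isolate MAO-A, fractions were preincubated 30 min at 38 °C with 1 μM L-deprenyl. Inhibitors in DMSO were preincubated 30 min, then kynuramine substrate was added, with 30 min further incubation. Product was read fluorimetrically and Ki values derived.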

Ki [1] [µM] | Ki [2] [µM] | SMILES
2 | 1.2 | O=C1O[C@H](CO)CN1n1cccc1
34 | 1.2 | NC[C@@H]1CN(n2cccc2)C(=O)O1
9 | 0.09 | O=C1O[C@@H](CO)CN1n1cccc1
2 | 0.27 | O=C1O[C@@H](CO)CN1n1cccc1.O=C1O[C@H](CO)CN1n1cccc1
4.4 | 53 | NC[C@H]1CN(n2cccc2)C(=O)O1
200 | 0.2 | [N-]=[N+]=NC[C@H]1CN(n2cccc2)C(=O)O1
50 | 0.0049 | COC[C@H]1CN(n2cccc2)C(=O)O1
23 | 1 | COC[C@@H]1CN(n2cccc2)C(=O)O1
140 | 40 | CN(C)C[C@H]1CN(n2cccc2)C(=O)O1
24 | 2.5 | [N-]=[N+]=NC[C@@H]1CN(n2cccc2)C(=O)O1
0.22 | 0.0025 | COC[C@@H]1CN(c2ccc(OCC[C@H](O)C(F)(F)F)cc2)C(=O)O1 [(R/R)BEFLOXATONE]
